The values that follow come from ChEMBL document CHEMBL1145953 (J Med Chem, 2003).

Series [1] deals with T1, Adenosine receptor A3 (Homo sapiens, UniProt P0DMS8).
T1 sequence (P0DMS8 whole entry): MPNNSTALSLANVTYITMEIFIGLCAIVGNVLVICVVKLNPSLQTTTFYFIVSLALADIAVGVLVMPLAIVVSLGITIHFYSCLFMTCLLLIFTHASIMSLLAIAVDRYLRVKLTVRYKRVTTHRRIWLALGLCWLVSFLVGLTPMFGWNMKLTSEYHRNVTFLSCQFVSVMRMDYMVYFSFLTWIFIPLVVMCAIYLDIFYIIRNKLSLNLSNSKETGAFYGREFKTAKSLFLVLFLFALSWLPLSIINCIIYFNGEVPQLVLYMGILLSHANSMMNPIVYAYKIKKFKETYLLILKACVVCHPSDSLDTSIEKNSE
Briefly: Binding affinity using [125I]ABA against human Adenosine A3 receptor.

A further series addresses T2, Adenosine receptor A1 (Homo sapiens, UniProt P30542).
T2 sequence (P30542 whole entry): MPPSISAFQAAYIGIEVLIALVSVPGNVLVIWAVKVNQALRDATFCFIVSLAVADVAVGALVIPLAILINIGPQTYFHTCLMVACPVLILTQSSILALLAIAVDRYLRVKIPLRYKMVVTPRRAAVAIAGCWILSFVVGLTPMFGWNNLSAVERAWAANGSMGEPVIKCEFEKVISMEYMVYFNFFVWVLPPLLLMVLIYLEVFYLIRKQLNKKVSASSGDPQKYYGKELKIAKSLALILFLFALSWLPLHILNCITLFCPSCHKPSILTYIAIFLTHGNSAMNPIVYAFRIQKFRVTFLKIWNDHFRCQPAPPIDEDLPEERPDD
The series can be described thus: Binding affinity using [125I]ABA against human Adenosine A1 receptor.

The target of series [2] is Adenosine receptors; A1 & A3 (Homo sapiens) (UniProt P30542+P0DMS8). Briefly: Ratio of binding affinity for human adenosine A1 and A3 receptors. It is filed as protein assay.
The nature of series [3]: Tested for pKa value of compound. It is filed as physicochemical.
In series [4] the target is T1, Adenosine receptor A3. Briefly: Inhibition of isoproterenol-stimulated cAMP accumulation in HEK 293 cells expressing human Adenosine A3 receptor. It is filed as functional, cell-based, HEK293. In short, it runs like this:
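Functional assay in HEK 293 cells with recombinant human A3 receptors. Cells are stimulated with isoproterenol, and the drop in cAMP accumulation is measured over a concentration–response range. EC50 comes from the curve. Mean and SEM of three experiments, each run in duplicate.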

As usually defined, the Ki is the dissociation constant of the complex between target and ligand, obtained from inhibition or displacement. In the case of `CNC(=O)[C@H]1O[C@@H](n2cnc3c(NCc4cccc(I)c4)ncnc32)[C@H](O)[C@@H]1N`, the Ki at Adenosine receptor A3 [1] is 72 nM; on Adenosine receptor A1, 4600 nM. Besides, the Ratio in series [2] stood at 64.
The corresponding values for `CNC(=O)[C@H]1O[C@@H](n2cnc3c(NC)ncnc32)[C@H](O)[C@@H]1O` are 4.8 nM, 65 nM and 13.
A word on the pKa: it is the pH at which an ionisable group is half protonated. Read a high pKa as a weaker acid or stronger base. Usually EC50 stands for the concentration that produces a half-maximal response. Lower therefore signals greater potency. In series [3], `CNC(=O)[C@H]1O[C@@H](n2cnc3c(NCc4cc(Cl)ccc4OCc4cc(C)no4)ncnc32)[C@H](O)[C@@H]1N` displayed a pKa of 6.25. Besides, the Ki at Adenosine receptor A3 [1] is 5.8 nM; on Adenosine receptor A1 it was 7300 nM. At Adenosine receptor A3 [4], this compound came in with an EC50 of 3.4 nM.
For `CNC(=O)[C@H]1O[C@@H](n2cnc3c(NCc4cc(Cl)ccc4OCc4cc(C)no4)ncnc32)[C@H](O)[C@@H]1O`, the Ki on Adenosine receptor A3 [1] came out at 1.6 nM; at Adenosine receptor A1 it was 68 nM. For the same compound, the Ratio in series [2] worked out at 42.
As for `CNC(=O)[C@H]1O[C@@H](n2cnc3c(NC)ncnc32)[C@H](O)[C@@H]1N`, at Adenosine receptor A3 [1], the Ki came to 120 nM. For the same compound, in series [2], the Ratio turned out to be 194.
